# Source: ChEMBL document CHEMBL5154634, “A Modular Synthetic Route Involving N-Aryl-2-nitrosoaniline Intermediates Leads to a New Series of 3-Substituted Halogenated Phenazine Antibacterial Agents” (J Med Chem, 2021)
# Activity calls are given as the source filed them. The calls are words filed in the database; no cut-off is given here.
# Key:
# [1] = Dissociation constant, pKa of the compound at 125 uM by UV-vis spectrophotometric analysis; type: physicochemical
# Summary of the method: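 Compound at 125 μM final in phosphate buffers (KH₂PO₄/Na₂HPO₄) in 1:1 water/methanol, pH 4.07–9.66; ammonium hydroxide added for pH above 9.80. UV-vis scans 200–800 nm to find λmax of phenol and phenolate forms. Absorbance at each λmax plotted against pH.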
# [2] = system: Staphylococcus aureus; assay: Antibacterial activity against methicillin-resistant Staphylococcus aureus 129 assessed as bacterial growth inhibition; type: functional
# [3] = system: HepG2; assay: Cytotoxicity against human HepG2 cells assessed as reduction in cell viability […] by Alamar blue assay; type: toxicity, cell-based
# [4] = system: Staphylococcus epidermidis; assay: Bactericidal activity against methicillin-resistant Staphylococcus epidermidis ATCC 35984 planktonic cells assessed as planktonic eradication incubated for 24 hrs followed by incubation for overnight in fresh medium by Calgary biofilm device assay; type: functional
# Summary of the method: (§1)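 Calgary biofilm device. Biofilms grown 24 h at 37 °C in TSB with 0.5% glucose, then challenged 24 h with twofold compound dilutions. 20 μL of challenge medium transferred into fresh TSB with 0.5% glucose and incubated overnight at 37 °C. MBC is the concentration with no visible turbidity. At least three independent experiments.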
# [5] = system: Staphylococcus aureus; assay: Antibacterial activity against methicillin-resistant Staphylococcus aureus clinical isolate 1 assessed as bacterial growth inhibition; type: functional
# [6] = system: Staphylococcus epidermidis; assay: Antibiofilm activity against methicillin-resistant Staphylococcus epidermidis ATCC 35984 biofilms assessed as reduction of viable biofilm cells at 3.13 uM measured by CBD assay; type: functional
# [7] = system: Staphylococcus epidermidis; assay: Antibiofilm activity against methicillin-resistant Staphylococcus epidermidis ATCC 35984 biofilms assessed as reduction of viable biofilm cells at MBEC measured by CBD assay; type: functional
# Summary of the method: (§2)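 After the Calgary biofilm device assay, treated and untreated pegs were removed, sonicated 30 min in PBS and plated for CFU per peg. Log10 reduction of viable biofilm cells at the MBEC determined by comparison with untreated pegs. At least three independent experiments.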
# [8] = system: Staphylococcus epidermidis; assay: Antibiofilm activity against methicillin-resistant Staphylococcus epidermidis ATCC 35984 biofilms assessed as biofilm killing at 3.13 uM measured by CBD assay; type: functional
# [9] = system: Enterococcus faecalis; assay: Bactericidal activity against […] Enterococcus faecalis OG1RF ATCC 47077 planktonic cells assessed as planktonic eradication incubated for 24 hrs followed by incubation for overnight in fresh medium by Calgary biofilm device assay; type: functional
# Summary of the method: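 Calgary biofilm device in BHI. Biofilms grown 24 h at 37 °C and challenged 24 h with twofold compound dilutions. Challenge medium subcultured 1:10 into fresh BHI overnight at 37 °C. MBC is the concentration with no turbidity. At least three independent experiments.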
# [10] = system: Staphylococcus aureus; assay: Antibacterial activity against methicillin-resistant Staphylococcus aureus BAA-44 assessed as bacterial growth inhibition incubated for 16 hrs by broth microdilution susceptibility test; type: functional
# Summary of the method: (§3)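 CLSI broth microdilution with 11 twofold dilutions (0.05–50 μM). Medium was LB for the staphylococci and BHI for VRE 700221. About 10^5 cells per well from a log-phase culture. […] DMSO vehicle up to 0.5% v/v. At least three independent experiments.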
# [11] = system: Staphylococcus aureus; assay: Antibacterial activity against methicillin-resistant Staphylococcus aureus clinical isolate 2 assessed as bacterial growth inhibition; type: functional
# [12] = system: Erythrocyte; assay: Hemolytic activity against human RBC at 200 uM measured after 1 hr; type: toxicity, cell-based
# Summary of the method: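 2% hRBCs exposed to compound at 200 μM final, added from DMSO stock, for 1 h at 37 °C. Supernatant OD read at 405 nm. Hemolysis normalized between DMSO (0%) and Triton X (100%); three independent experiments.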
# [13] = system: Mycobacterium tuberculosis; assay: Antibacterial activity against Mycobacterium tuberculosis H37Ra ATCC 25177 assessed as bacterial growth inhibition incubated for 7 days by absorbance based analysis; type: functional; settings: H37Ra ATCC 25177, 168 h, time 7 day
# Summary of the method: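 H37Ra grown 2 weeks in Middlebrook 7H9, then diluted to OD600 0.01. Compounds added in twofold dilutions, final 0.024–50 μM, with 0.5% DMSO and streptomycin as positive control. Incubated 7 days at 37 °C. MIC is the lowest concentration with no growth, with OD600 recorded. At least three independent experiments.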
# [14] = system: Staphylococcus aureus; assay: Antibiofilm activity against methicillin-resistant Staphylococcus aureus BAA-1707 biofilms assessed as biofilm killing at MBEC measured by CBD assay; type: functional
# [15] = system: Staphylococcus aureus; assay: Antibacterial activity against methicillin-resistant Staphylococcus aureus 138 assessed as bacterial growth inhibition; type: functional
# [16] = system: Staphylococcus aureus; assay: Bactericidal activity against methicillin-resistant Staphylococcus aureus BAA-1707 planktonic cells assessed as planktonic eradication incubated for 24 hrs followed by incubation for overnight in fresh medium by Calgary biofilm device assay; type: functional; summary of the method: as §1
# [17] = system: Staphylococcus epidermidis; assay: Antibiofilm activity against methicillin-resistant Staphylococcus epidermidis ATCC 35984 biofilms assessed as biofilm eradication incubated for 24 hrs followed by incubation for 24 hrs in fresh medium by Calgary biofilm device assay; type: functional
# Summary of the method: (§4)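 Calgary biofilm device. Mid-log culture diluted 1000-fold in TSB with 0.5% glucose; biofilms grown on pegs 24 h at 37 °C. Pegs washed and challenged with twofold compound dilutions for 24 h at 37 °C, then moved to fresh medium for 24 h. MBEC is the lowest concentration leaving wells non-turbid. At least three independent experiments.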
# [18] = system: Staphylococcus aureus; assay: Antibacterial activity against methicillin-resistant Staphylococcus aureus BAA-1707 assessed as bacterial growth inhibition incubated for 16 hrs by broth microdilution susceptibility test; type: functional
# Summary of the method: (§5)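 CLSI broth microdilution with 11 twofold dilutions (0.05–50 μM). About 10^5 cells per well from a log-phase culture. DMSO vehicle up to 0.5% v/v. At least three independent experiments.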
# [19] = system: Staphylococcus aureus; assay: Antibiofilm activity against methicillin-resistant Staphylococcus aureus BAA-1707 biofilms assessed as reduction of viable biofilm cells at MBEC measured by CBD assay; type: functional; summary of the method: as §2
# [20] = system: Staphylococcus aureus; assay: Antibacterial activity against methicillin-resistant Staphylococcus aureus 147 assessed as bacterial growth inhibition; type: functional
# [21] = system: Staphylococcus epidermidis; assay: Antibacterial activity against methicillin-resistant Staphylococcus epidermidis ATCC 35984 assessed as bacterial growth inhibition incubated for 16 hrs by broth microdilution susceptibility test; type: functional; summary of the method: as §5
# [22] = system: HeLa; assay: Cytotoxicity against human HeLa cells assessed as reduction in cell viability incubated for 24 hrs by LDH release assay; type: toxicity, cell-based
# Summary of the method: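 HeLa cells in DMEM with 10% FBS, treated at 70–80% confluence with 25, 50 and 100 μM for 24 h. LDH in supernatant measured by 30 min reaction at room temperature, then stop solution and absorbance at 490 nm. Controls: 2% Triton X-100 (maximum), medium only, DMSO vehicle. Three independent experiments.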
# [23] = system: Enterococcus faecium; assay: Bactericidal activity against methicillin-resistant vancomycin-resistant Enterococcus faecium ATCC 700221 planktonic cells assessed as planktonic eradication incubated for 24 hrs followed by incubation for overnight in fresh medium by Calgary biofilm device assay; type: functional; summary of the method: as §1
# [24] = system: Staphylococcus aureus; assay: Antibacterial activity against methicillin-resistant Staphylococcus aureus 156 assessed as bacterial growth inhibition; type: functional
# [25] = system: Enterococcus faecalis; assay: Antibacterial activity against Enterococcus faecalis OG1RF ATCC 47077 assessed as bacterial growth inhibition incubated for 16 hrs by broth microdilution susceptibility test; type: functional
# [26] = system: Enterococcus faecium; assay: Antibiofilm activity against methicillin-resistant vancomycin-resistant Enterococcus faecium ATCC 700221 biofilms assessed as biofilm eradication incubated for 24 hrs followed by incubation for 24 hrs in fresh medium by Calgary biofilm device assay; type: functional; summary of the method: as §4
# [27] = system: Mycobacterium tuberculosis; assay: Antibacterial activity against Mycobacterium tuberculosis CDC1551 assessed as bacterial growth inhibition incubated for 5 days by luminescence based analysis; type: functional; settings: CDC1551, 120 h, time 5 day
# Summary of the method: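 Bioluminescent Mtb-lux CDC1551 reporter grown in Middlebrook 7H9 with 0.05% Tween 80, 10% OADC and kanamycin to OD600 0.4–0.8, then diluted to OD600 0.02. Added to twofold drug dilutions (0.003–200 μM). Incubated 5 days at 37 °C, 5% CO2. Luminescence read against 1% DMSO and 10 μM rifampicin controls to give % growth inhibition. MIC taken from a modified Gompertz fit.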
# [28] = system: Enterococcus faecium; assay: Antibacterial activity against vancomycin-resistant Enterococcus faecium ATCC 700221 assessed as bacterial growth inhibition incubated for 16 hrs by broth microdilution susceptibility test; type: functional; summary of the method: as §3
# [29] = system: J774; assay: Cytotoxicity against mouse J774 cells assessed as reduction in cell viability […] by Alamar blue assay; type: toxicity, cell-based
# [30] = Binding affinity to Fe2+ assessed as compound-Fe2+ complex formation by UV-vis spectroscopy
# [31] = system: Staphylococcus aureus; assay: Antibiofilm activity against methicillin-resistant Staphylococcus aureus BAA-1707 biofilms assessed as biofilm eradication incubated for 24 hrs followed by incubation for 24 hrs in fresh medium by Calgary biofilm device assay; type: functional; summary of the method: as §4
# [32] = system: Staphylococcus aureus; assay: Induction of iron starvation in methicillin-resistant Staphylococcus aureus BAA-1707 biofilms assessed as upregulation of sfaA gene expression at 1 uM incubated for 4 hrs by RT-qPCR analysis; type: functional
# Summary of the method: (§6)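 MRSA BAA-1707 grown in TSB with 0.5% glucose to OD600 ~0.8–1.0, then biofilms formed 20 h at 37 °C statically in gelatin-coated 24-well plates. Biofilms treated 4 h at 37 °C with compound (1 μM or 1/10 MBEC) or DMSO vehicle. RNA extracted; only RIN ≥7 samples used. One-step SYBR RT-qPCR; ΔCT normalised to ptaA. Three independent experiments.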
# [33] = system: Staphylococcus aureus; assay: Induction of iron starvation in methicillin-resistant Staphylococcus aureus BAA-1707 biofilms assessed as upregulation of isdB gene expression at 1/10XMBEC incubated for 4 hrs by RT-qPCR analysis; type: functional; summary of the method: as §6
# [34] = system: Enterococcus faecalis; assay: Antibiofilm activity against Enterococcus faecalis OG1RF ATCC 47077 biofilms assessed as biofilm eradication incubated for 24 hrs followed by incubation for 24 hrs in fresh medium by Calgary biofilm device assay; type: functional
# Summary of the method: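 Calgary biofilm device. Biofilms grown 24 h at 37 °C in BHI from mid-log culture diluted 1000-fold. Pegs washed and then challenged 24 h with twofold serial dilutions. Pegs moved to fresh BHI for 24 h recovery. MBEC = lowest concentration leaving no turbidity; at least three independent experiments.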
# [35] = system: Staphylococcus aureus; assay: Induction of iron starvation in methicillin-resistant Staphylococcus aureus BAA-1707 biofilms assessed as upregulation of sbnC gene expression at 1/10XMBEC incubated for 4 hrs by RT-qPCR analysis; type: functional; summary of the method: as §6
# [36] = system: Staphylococcus aureus; assay: Antibiofilm activity against methicillin-resistant Staphylococcus aureus BAA-44 biofilms assessed as biofilm eradication incubated for 24 hrs followed by incubation for 24 hrs in fresh medium by Calgary biofilm device assay; type: functional; summary of the method: as §4
# [37] = system: Staphylococcus aureus; assay: Induction of iron starvation in methicillin-resistant Staphylococcus aureus BAA-1707 biofilms assessed as upregulation of sbnC gene expression at 1 uM incubated for 4 hrs by RT-qPCR analysis; type: functional; summary of the method: as §6
# [38] = system: Staphylococcus aureus; assay: Induction of iron starvation in methicillin-resistant Staphylococcus aureus BAA-1707 biofilms assessed as upregulation of sfaA gene expression at 1/10XMBEC incubated for 4 hrs by RT-qPCR analysis; type: functional; summary of the method: as §6
# [39] = system: Staphylococcus aureus; assay: Induction of iron starvation in methicillin-resistant Staphylococcus aureus BAA-1707 biofilms assessed as upregulation of isdB gene expression at 1 uM incubated for 4 hrs by RT-qPCR analysis; type: functional; summary of the method: as §6
# [40] = system: Staphylococcus aureus; assay: Induction of iron starvation in methicillin-resistant Staphylococcus aureus BAA-1707 biofilms assessed as upregulation of MW0695 gene expression at 1/10XMBEC incubated for 4 hrs by RT-qPCR analysis; type: functional; summary of the method: as §6
# [41] = system: Staphylococcus aureus; assay: Induction of iron starvation in methicillin-resistant Staphylococcus aureus BAA-1707 biofilms assessed as upregulation of MW0695 gene expression at 1 uM incubated for 4 hrs by RT-qPCR analysis; type: functional; summary of the method: as §6
SMILES,IC50 [3] [µM],MBC [4] [µM],MBC [9] [µM],Activity [12],MIC [13] [µM],MBC [16] [µM],MBEC [17] [µM],MIC [18] [µM],IC50 [22] [µM],MBC [23] [µM],MIC [25] [µM],MBEC [26] [µM],MIC [27] [µM],IC50 [29] [µM],Activity [30],further results
Oc1c(Br)c(Cl)c(Br)c2nc3c(Cl)cc(Cl)cc3nc12,> 200,0.59,3.13,<= 1%,6.25,1.56,0.3,0.59,> 100,0.39,0.3,0.2,0.8,> 200,Active,pKa at 125 µM [1]: 6.07; MIC [2]: 0.47 µM; MIC [5]: 0.47 µM; Activity [6]: 5 log10CFU; Activity [7]: 3.18 log10CFU; Activity [8]: 99.999%; MIC [10]: 0.15 µM; MIC [11]: 0.47 µM; Activity [14]: 99.9%; MIC [15]: 0.47 µM; Activity [19]: 3.03 log10CFU; MIC [20]: 0.47 µM; MIC [21]: ≤ 0.05 µM; MIC [24]: 0.47 µM; MIC [28]: 0.08 µM; MBEC [31]: 3.13 µM
Oc1c(Br)c(Cl)c(Br)c2nc3ccccc3nc12,> 200,12.5,75,<= 1%,6.25,50,25,0.15,> 100,4.69,3.13,2.35,4.37,> 200,Active,Activity [32]: Active; Activity [33]: Active; MBEC [34]: >200 µM; Activity [35]: Active; MBEC [36]: 75 µM; Activity [37]: Active; Activity [38]: Active; Activity [39]: Active; Activity [40]: Active; Activity [41]: Active
